This is a sample that favours compounds with a hit; in the whole collection about 4.3% have one here.
Rtt109 Vps75: C. albicans Rtt109 histone acetyltransferase inhibition | AID 540336 | Q5AAJ8 | inhibition, % at 34.9 µM | purified Rtt109/Vps75, ThioGlo CoA-SH fluorescence, 4 h | hit rate 0.16% among 330,000;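 active = inhibition of at least 50% in every replicate; inconclusive = best replicate reaches 50% inhibition but some replicates fall short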
Target sequence (Q5AAJ8 whole entry, looked up): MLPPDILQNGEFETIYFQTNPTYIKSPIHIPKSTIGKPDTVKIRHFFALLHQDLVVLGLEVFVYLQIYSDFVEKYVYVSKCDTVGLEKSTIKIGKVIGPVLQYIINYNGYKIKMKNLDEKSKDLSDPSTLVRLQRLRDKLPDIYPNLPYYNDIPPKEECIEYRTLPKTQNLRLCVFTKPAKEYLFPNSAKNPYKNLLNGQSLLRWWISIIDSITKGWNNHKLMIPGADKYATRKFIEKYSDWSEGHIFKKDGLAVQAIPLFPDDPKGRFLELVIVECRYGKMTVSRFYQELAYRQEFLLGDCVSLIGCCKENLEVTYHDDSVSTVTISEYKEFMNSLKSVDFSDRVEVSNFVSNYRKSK
ALR inh: inhibitors of human sulfhydryl oxidase ALR. AID 485317. purified ALR, DTT oxidation, H2O2 HRP-luminol luminescence. hit rate 3.8% among 290,000. P55789. inhibition, % (no concentration beside the values);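 active = mean replicate inhibition above about 79%, with every replicate also reaching it, limit read from the data; inconclusive = only one of the two criteria met; inactive = mean below limit and not every replicate reaching it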
Target sequence (P55789 whole entry, looked up): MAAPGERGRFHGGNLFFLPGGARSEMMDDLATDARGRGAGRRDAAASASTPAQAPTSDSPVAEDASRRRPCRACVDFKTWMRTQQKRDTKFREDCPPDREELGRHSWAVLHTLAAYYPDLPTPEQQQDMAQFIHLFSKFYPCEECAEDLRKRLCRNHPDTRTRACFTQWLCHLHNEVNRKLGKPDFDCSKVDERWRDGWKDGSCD
CAL PDZ FP-1: blocks peptide binding to the human CAL PDZ domain; purified CAL PDZ, TMR-peptide fluorescence polarization, 1 h; inhibition, % at 24.9 µM; hit rate 0.92% among 300,000; AID 602252;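 active = mean inhibition of at least 30% with at least half of replicates also reaching 30%; inconclusive = no clear call, values can overlap the other calls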;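 also: 0% = DMSO neutral control and 100% = excess unlabeled competitor peptide PRC23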
CAL PDZ FP-2: human CAL PDZ-peptide interaction inhibition | Q9HD26 | purified CAL PDZ, TMR-peptide fluorescence polarization, 1 h | inhibition, % at 20 µM | hit rate 0.02% among 330,000 | AID 504414;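 active = highest replicate inhibition of at least 40%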;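 also: plate controls were DMSO neutral control wells for no effect and unlabeled competitor peptide control wells for full effect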
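Material – purified CerCALP PDZ construct · Detection – FP readout, S and P plane fluorescence · Measure – percent inhibition from loss of millipolarization · Controls – unlabelled peptide for full inhibition, DMSO wells as neutral · Probe or stimulus – TMR-labelled reporter peptide T*-PRC34 bound in PDZ groove · Times – 1 h at RT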
DYRK1A inh: Dyrk1A (rat) kinase inhibition. Q63470. ADP-Glo luminescence, NFATc1 peptide. inhibition, % at 12.5 µM. hit rate 0.43% among 310,000. AID 504441; in the data active = inhibition above about 50%;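 also: plate controls were vehicle with enzyme for no effect and no enzyme for full effect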
Active calls of the source: *; ? = inconclusive; . = no result given.

SMILES	Rtt109 Vps75	ALR inh	CAL PDZ FP-1	CAL PDZ FP-2	DYRK1A inh
Cc1cc(C)c2c(=O)n(-c3ccccc3)[nH]c2n1	-7.1	98.5*	4.9	.	0.5
COc1cc2c(cc1O)CC[C@@H]1[C@@H]2CC[C@]2(C)[C@@H](O)CC[C@@H]12	2.8	99.1*	-0.3	-0.4	17.1
Nc1ccc(OCc2ccccc2)cc1	-3.7	97.0*	2.9	0.7	2.4
S=c1nc(-c2ccc(Cl)cc2)[nH][nH]1	14.2	.	7.8	0.5	9.9
Cc1ccccc1NNC(N)=S	-2.1	71.9	-6.3	-0.2	.
CCOC(=O)C(CSCC(=O)c1ccc(Br)cc1)NC(=O)OC(C)(C)C (stereo not drawn)	.	98.5*	.	.	.
CC(CCN1CCN(c2ccc(F)cc2)CC1)c1ccccc1 (stereo not drawn)	-2.1	36.1	-8.4	-1.1	0.0
COc1ccc(N2CCN(Cc3nc4ccccc4n3C)CC2)cc1	2.5	88.6*	-3.8	0.0	3.0
O=C(NCc1ccco1)c1cc2sccc2n1Cc1ccccc1	-5.4	92.8*	-4.8	.	2.0
O=C(CSCCO)Nc1cccc([N+](=O)[O-])c1	-5.3	-3.7	-4.5	-0.9	2.7
O=C(COC(=O)/C=C/c1ccco1)Nc1ccc(F)cc1Cl	0.8	67.6	-2.2	-3.0	-2.7
O=S(=O)(NCc1cc(-c2ccc(Cl)cc2)no1)c1ccc(Cl)cc1	-4.6	-1.4	44.1*	-0.9	2.8
O=c1[nH]nc(CNc2ccc(C(F)(F)F)cc2)c2ccccc12	11.9	-16.8	-5.5	-1.5	-0.8
CCOc1ccc(CCNC(=O)CS(=O)Cc2nc(-c3ccccc3Cl)oc2C)cc1OCC (stereo not drawn)	-27.6	98.6*	-0.6	-4.1	-5.8
CCOC(=O)c1c(N)sc2c1C1CCN2CC1	-3.5	98.5*	-0.1	0.7	2.3
Cc1ccc(-c2nc(CSCC(=O)NCC3CCCO3)c(C)o2)cc1 (stereo not drawn)	-11.8	94.7*	-0.6	-4.3	-6.1
Cc1c(NC(C)c2cc(Cl)ccc2O)c(=O)n(-c2ccccc2)n1C (stereo not drawn)	4.5	90.8*	2.0	-0.6	-5.7
Cc1c(Nc2ccc(C=O)cc2)c(=O)n(-c2ccccc2)n1C	8.4	45.4	-1.1	0.2	-3.4
CN(C)S(=O)(=O)c1cccc(-c2cn3cccnc3n2)c1	0.0	98.6*	-2.6	0.2	-5.3
Cc1ccc(S(=O)(=O)NCC(=O)NCC2CCCCC2)cc1C	11.3	97.4*	-28.7	-4.4	-2.3
O=c1[nH]nc(CNc2ccc(O)cc2)c2ccccc12	-0.1	99.5*	-4.0	-3.7	18.0
S=c1[nH]nc(COc2ccccc2)n1/N=C/C=C/c1ccco1	.	97.2*	.	.	.
CCn1c(CC(=O)Nc2ccc(C)cc2)nnc1SCC(=O)N1CCN(c2ccccc2)CC1	-2.8	88.7*	0.5	-1.3	0.8
N#CC1=C(N)n2c(s/c(=C\c3cccs3)c2=O)=C(C#N)C1c1cccs1 (stereo not drawn)	11.7	99.4*	-3.3	-2.4	-1.2
Cc1ccc(S(=O)(=O)N2CCN(C(=O)COC(=O)COc3ccccc3C(C)C)CC2)c(C)c1	-4.3	.	-1.3	3.8	10.8
SMILES	Rtt109 Vps75	ALR inh	CAL PDZ FP-1	CAL PDZ FP-2	DYRK1A inh
CC(C)CNC(=O)/C=C/C=C/CCCC/C=C/c1ccc2c(c1)OCO2	-9.0	1.0	-0.2	-0.5	-3.2
CC1(C(=O)NC(=S)N(CCC#N)Cc2cccnc2)CC1(Cl)Cl (stereo not drawn)	.	14.0	.	.	.
COc1ccc(-c2nc(CSCC(=O)N3CCC(C(N)=O)CC3)c(C)o2)cc1OC	-7.6	98.6*	-12.3	-0.7	3.3
COc1cc2c(cc1OC)C(c1ccc(Br)cc1)CC(=O)N2 (stereo not drawn)	4.7	-13.0	62.3*	.	-4.1
CN(C)CC#Cc1cncc(C(=O)NNC(=O)Nc2ccc(Cl)cc2)c1	-6.6	20.0	.	-0.3	2.9
OC(CN1CCCCC1)Cn1c2ccccc2c2cc(Br)ccc21 (stereo not drawn)	-7.2	-22.6	-1.6	-3.0	-0.8
Cc1cc(NC(=O)CSCC(=O)N(c2ccc(F)cc2)C(C(=O)NC2CCCCC2)c2ccc(O)c(O)c2)no1 (stereo not drawn)	-0.8	-3.2	0.4	0.0	-0.6
Cc1cccc(C(C(=O)NC2CCCCC2)N(Cc2cccnc2)C(=O)c2csnn2)c1 (stereo not drawn)	-2.1	-8.2	-1.4	-0.3	3.8
COc1ccc2nc(NCCO)[nH]c2c1	-0.7	.	.	-0.3	3.6
CC(=O)Nc1ccc(SCC(=O)Nc2cc(C)on2)cc1	-0.5	99.2*	0.7	-5.9	0.8
O=c1[nH]c2ccc(NCc3ccc(F)cc3)cc2[nH]1	-3.3	99.8*	-1.3	-0.1	5.9
CC(=O)Nc1cccc(NC(=O)CSc2nc(=O)n(Cc3ccncc3)c3c2CCC3)c1	0.5	98.9*	0.8	-0.9	-1.8
Cc1cc(C)c(S(=O)(=O)CCC(C)C)c(=O)[nH]1	0.9	-10.2	0.8	-0.4	-2.3
CC(C)Cc1csc(NC(=O)c2ccc(Cl)cc2)c1C(=O)O	4.7	12.3	-7.5	-1.1	-3.7
CC(=O)Nc1ccc(S(=O)(=O)NNC(=O)COc2cc(C)ccc2C(C)C)cc1	1.4	98.9*	1.3	0.1	-4.9
Cc1cc(C)c(C)c(S(=O)(=O)Nc2ccccc2C(=O)NN2CCOCC2)c1C	-4.5	2.1	.	-2.4	-4.5
O=C(CC(Nc1ccccc1Cl)C(=O)O)c1ccccc1 (stereo not drawn)	-0.4	97.5*	15.1	-0.5	.
Cc1ccc(SCC(=O)N2CCN(c3ccccn3)CC2)cc1	4.7	1.0	-2.3	0.4	-4.8
O=C(O)C1Sc2[nH]c(=O)sc2C2c3cc(Br)ccc3OC(=O)C12 (stereo not drawn)	-3.6	.	-2.2	-3.9	24.7
COc1cc(-c2nnc(SCC3(c4ccccc4)OCCO3)o2)cc(OC)c1OC	6.4	-19.5	-1.8	-1.7	-1.5
Cc1ccc(NC(=O)COC(=O)[C@@H]2CC(O)CN2S(=O)(=O)c2ccc3c(c2)OCCO3)cc1 (stereo partly drawn)	17.6	-4.6	1.2	-1.0	8.9
COC(C)c1oc2c(C)c3oc(=O)cc(C)c3cc2c1C (stereo not drawn)	-8.3	4.7	-2.4	-1.3	4.2
CCOc1ccccc1NC(=O)CSc1nc(=O)n(Cc2ccccn2)c2c1CCC2	-3.8	.	-2.7	-0.5	-6.2
O=c1c2ccccc2nnn1COc1cccc(Cl)c1	.	-11.7	0.2	-0.6	-1.1
COCC(C)N=Cc1c(O)[nH]c2ccccc12 (stereo not drawn)	-13.0	98.6*	-1.3	-2.4	.
O=C(NNC(=S)NC(=O)c1ccc(Br)cc1)c1cccc([N+](=O)[O-])c1	0.5	98.6*	-0.5	0.3	-2.7
CCOc1cc(/C=C2\N=C3CCCCCN3C2=O)ccc1O	20.2	98.7*	-1.9	-2.4	21.6
COc1cccc(N2CCN(C(=O)c3ccc(CS(=O)c4ccc(C)cc4)o3)CC2)c1 (stereo not drawn)	-4.4	48.2	-1.1	-2.5	4.7
O=[N+]([O-])c1ccc2c(c1)[nH]c(=S)n2-c1ccccc1	.	38.3	-6.5	0.2	1.2

Screening data from PubChem BioAssay.
